Source: ChEMBL document CHEMBL2157986, “The multiobjective based design, synthesis and evaluation of the arylsulfonamide/amide derivatives of aryloxyethyl- and arylthioethyl- piperidines and pyrrolidines as a novel class of potent 5-HT₇ receptor antagonists” (Eur J Med Chem, 2012)

How the values were obtained:
[1] = target: 5-hydroxytryptamine receptor 7 (Homo sapiens, UniProt P34969); experiment: Displacement of [3H]-5-CT from human 5-HT7b receptor expressed in HEK293 cells after 1 hr; type: cell-based
[2] = target: T1, 5-hydroxytryptamine receptor 1A (Homo sapiens, UniProt P08908); experiment: Displacement of [3H]-8-OH-DPAT from human 5-HT1A receptor expressed in HEK293 cells after 1 hr; type: cell-based
T1 sequence (P08908 whole entry): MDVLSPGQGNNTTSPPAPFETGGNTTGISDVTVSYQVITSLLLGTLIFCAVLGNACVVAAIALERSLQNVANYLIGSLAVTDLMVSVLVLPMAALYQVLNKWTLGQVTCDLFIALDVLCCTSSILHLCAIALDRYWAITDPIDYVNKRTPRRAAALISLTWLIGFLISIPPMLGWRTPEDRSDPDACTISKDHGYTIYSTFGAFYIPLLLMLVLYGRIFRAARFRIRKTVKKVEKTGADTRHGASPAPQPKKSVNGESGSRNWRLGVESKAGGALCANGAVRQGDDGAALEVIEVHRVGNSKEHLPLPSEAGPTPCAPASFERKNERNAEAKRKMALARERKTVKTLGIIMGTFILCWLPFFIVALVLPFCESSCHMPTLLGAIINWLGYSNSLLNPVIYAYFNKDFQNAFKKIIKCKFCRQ
Outline: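 Membranes from stably transfected HEK293 cells (human 5-HT1A), homogenized in 50 mM Tris–HCl, 0.1 mM EDTA, 4 mM MgCl2, 10 µM pargyline, 0.1% ascorbate; incubated 1 h at room temperature, then rapid filtration and radioactivity counting. Nonspecific binding with 10 µM 5-HT.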

[3] = target: 5-hydroxytryptamine receptor 6 (Homo sapiens, UniProt P50406); experiment: Displacement of [3H]-LSD from human 5-HT6 receptor expressed in HEK293 cells after 1 hr; type: cell-based
D(2) dopamine receptor = D(2) dopamine receptor (Homo sapiens, UniProt P14416); experiment: Binding affinity to human dopamine D2L receptor expressed in HEK293 cells after 1 hr; type: cell-based
Homo sapiens = organism: Homo sapiens; experiment: Selectivity ratio of Ki for human 5-HT1A receptor to Ki for human 5-HT7b receptor

Sequence of 5-hydroxytryptamine receptor 7 (P34969 whole entry): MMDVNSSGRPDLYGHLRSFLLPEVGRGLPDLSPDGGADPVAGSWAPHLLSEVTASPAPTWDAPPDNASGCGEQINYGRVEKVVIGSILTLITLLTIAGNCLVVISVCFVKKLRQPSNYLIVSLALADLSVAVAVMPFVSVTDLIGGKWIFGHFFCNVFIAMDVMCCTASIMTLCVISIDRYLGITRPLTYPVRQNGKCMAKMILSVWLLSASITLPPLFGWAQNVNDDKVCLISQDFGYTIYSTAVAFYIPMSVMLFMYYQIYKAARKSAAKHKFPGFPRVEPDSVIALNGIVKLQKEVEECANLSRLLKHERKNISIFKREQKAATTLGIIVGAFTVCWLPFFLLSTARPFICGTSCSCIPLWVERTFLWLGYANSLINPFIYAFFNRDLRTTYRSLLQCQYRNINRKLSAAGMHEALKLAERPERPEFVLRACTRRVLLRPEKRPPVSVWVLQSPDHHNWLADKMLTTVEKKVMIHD
Sequence of D(2) dopamine receptor (P14416 whole entry): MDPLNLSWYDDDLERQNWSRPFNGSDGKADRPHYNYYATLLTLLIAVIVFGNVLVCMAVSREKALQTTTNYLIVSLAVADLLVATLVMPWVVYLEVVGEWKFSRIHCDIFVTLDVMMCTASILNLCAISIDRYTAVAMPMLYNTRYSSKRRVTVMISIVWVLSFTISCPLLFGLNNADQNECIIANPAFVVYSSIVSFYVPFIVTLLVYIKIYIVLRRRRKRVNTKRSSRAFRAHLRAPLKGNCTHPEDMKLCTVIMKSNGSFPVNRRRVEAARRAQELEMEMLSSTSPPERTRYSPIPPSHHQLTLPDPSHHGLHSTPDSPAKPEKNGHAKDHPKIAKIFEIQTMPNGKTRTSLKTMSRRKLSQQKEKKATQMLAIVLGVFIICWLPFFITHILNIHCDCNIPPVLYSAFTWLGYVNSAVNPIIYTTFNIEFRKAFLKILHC
Sequence of 5-hydroxytryptamine receptor 6 (P50406 whole entry): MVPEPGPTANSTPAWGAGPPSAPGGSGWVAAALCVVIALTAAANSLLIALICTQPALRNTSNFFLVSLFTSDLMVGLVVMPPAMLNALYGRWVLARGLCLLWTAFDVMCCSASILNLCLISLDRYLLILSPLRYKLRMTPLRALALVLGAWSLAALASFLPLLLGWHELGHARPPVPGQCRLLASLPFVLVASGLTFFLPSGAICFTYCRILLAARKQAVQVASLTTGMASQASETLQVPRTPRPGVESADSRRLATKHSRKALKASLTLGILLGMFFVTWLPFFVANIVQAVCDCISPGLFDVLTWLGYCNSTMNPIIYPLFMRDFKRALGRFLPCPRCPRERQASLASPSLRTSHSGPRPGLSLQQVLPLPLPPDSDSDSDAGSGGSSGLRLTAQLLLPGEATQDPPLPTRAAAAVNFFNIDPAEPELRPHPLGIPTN

Structure (SMILES)	Ki [1] [nM]	Ki [2] [nM]	Ki [3] [nM]	Ki (D(2) dopamine receptor) [nM]	Ratio Ki (Homo sapiens)
CSc1ccccc1OCCN1CCC(NS(=O)(=O)c2cccc(Cl)c2)C1 (stereo not given)	15	5	185	36	< 1
O=S(=O)(N[C@H]1CCN(CCOc2ccccc2-c2ccccc2)C1)c1ccc(F)cc1	10	32	271	10	3
CC(C)c1ccccc1OCCN1CCC(NC(=O)c2ccc3ccccc3n2)C1 (stereo not given)	178	30	1760	79	< 1
O=S(=O)(NC1CCN(CCOc2ccccc2-c2ccccc2)C1)c1cccs1 (stereo not given)	10	45	267	16	5

Continued by falling Ki [1], values first:

Ki [1] [nM]	Ki [2] [nM]	Ki [3] [nM]	Ki (D(2) dopamine receptor) [nM]	Ratio Ki (Homo sapiens)	Structure (SMILES)
11	10	357	41	1	CSc1ccccc1OCCN1CCC(NS(=O)(=O)c2ccc(F)cc2)C1 (stereo not given)
4	31	245	25	8	CC(C)c1ccccc1OCCN1CCC(NS(=O)(=O)c2cccc(Cl)c2)C1 (stereo not given)
